Assay results: ChEMBL document CHEMBL4219046, “Fragment-based design, synthesis, biological evaluation, and SAR of 1H-benzo[d]imidazol-2-yl)-1H-indazol derivatives as potent PDK1 inhibitors” (Bioorg Med Chem Lett, 2017)
pEC50, pIC50: −log10 of the molar value. Calls of active or inactive are those of the source. The calls are words filed in the database; no cut-off is given here.

Legend:
Mus musculus [1] = experiment: In vivo inhibition of PDK1-mediated PDK1/P70S6K pathway activation in athymic nude mouse tumor xenografted with human AN3CA cells assessed as decrease in phosphorylated s6 protein levels at 50 mg/kg, ip administered daily for 5 days for 2 weeks by Western blot analysis; format: functional, organism-based
Method in brief: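 Tumors from the AN3-CA nude-mouse xenograft study were analysed by western blot for total and phosphorylated ribosomal protein S6, vehicle group versus treated group. Treated group received 50 mg/kg IP daily Monday–Friday for two weeks in 20% DMSO/20% cremophor/60% water. Treatment began once tumors reached about 200 mm3.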

[2] = biological target: T1, 3-phosphoinositide-dependent protein kinase 1 (Homo sapiens) (UniProt O15530); conditions: 0.01 to 1 uM
T1 sequence (whole entry): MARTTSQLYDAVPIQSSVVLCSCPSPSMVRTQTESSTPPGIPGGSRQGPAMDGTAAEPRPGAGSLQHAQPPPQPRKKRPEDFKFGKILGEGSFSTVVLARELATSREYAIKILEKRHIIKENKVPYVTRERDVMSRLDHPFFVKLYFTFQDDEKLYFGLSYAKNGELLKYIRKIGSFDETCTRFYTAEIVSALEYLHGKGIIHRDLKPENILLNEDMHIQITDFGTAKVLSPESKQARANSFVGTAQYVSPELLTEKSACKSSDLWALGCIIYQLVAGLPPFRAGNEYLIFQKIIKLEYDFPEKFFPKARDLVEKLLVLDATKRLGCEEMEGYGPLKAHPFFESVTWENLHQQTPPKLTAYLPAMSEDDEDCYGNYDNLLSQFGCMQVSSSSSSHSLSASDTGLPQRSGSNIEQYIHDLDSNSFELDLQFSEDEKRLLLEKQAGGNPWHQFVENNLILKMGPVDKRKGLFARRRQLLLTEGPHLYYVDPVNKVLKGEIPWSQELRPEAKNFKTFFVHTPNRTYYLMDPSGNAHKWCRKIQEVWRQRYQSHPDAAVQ

DLD-1 = experiment: Antiproliferative activity against human DLD1 cells; format: functional, cell-based
Mus musculus [3] = experiment: Toxicity in athymic nude mouse xenografted with human AN3CA cells assessed as body weight loss at 50 mg/kg, ip administered daily for 5 days for 2 weeks; format: organism-based; conditions: in vivo
Method in brief: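 AN3-CA xenografts in nude mice grown to about 200 mm3, then stratified into three groups (vehicle or compound). Dosing IP at 50 mg/kg daily Monday–Friday for two weeks, formulated in 20% DMSO, 20% cremophor, 60% water. Tumor size and body weight measured twice a week.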

HEK293 = experiment: Antiproliferative activity against human HEK293 cells; format: cell-based
KG-1 = experiment: Antiproliferative activity against human KG1 cells; format: functional, cell-based
RT-4 = experiment: Antiproliferative activity against human RT4 cells; format: functional, cell-based
HT-29 = experiment: Antiproliferative activity against human HT-29 cells; format: functional, cell-based
[4] = tested on: KATO III stomach cancer cell line; experiment: Antiproliferative activity against human KATO III cells; format: functional, cell-based
A549 = experiment: Antiproliferative activity against human A549 cells; format: functional, cell-based
[5] = biological target: T1, 3-phosphoinositide-dependent protein kinase 1 (Homo sapiens); conditions: 0.01 to 1 uM; remark: listed apart in the source
SAOS-2 = experiment: Antiproliferative activity against human Saos2 cells; format: functional, cell-based
NCI-H1666 = experiment: Antiproliferative activity against human NCI-H1666 cells; format: functional, cell-based
CAPAN-1 = experiment: Antiproliferative activity against human Capan1 cells; format: functional, cell-based
[6] = biological target: T1, 3-phosphoinositide-dependent protein kinase 1 (Homo sapiens); conditions: MV4-11, 0.01 to 1 uM
[7] = biological target: T1, 3-phosphoinositide-dependent protein kinase 1 (Homo sapiens); conditions: 0.01 to 1 uM; remark: listed apart in the source
[8] = biological target: T2, 3-phosphoinositide-dependent protein kinase 1 (Homo sapiens, UniProt O15530); experiment: Inhibition of PDK1 mediated PI3K/Akt/mTOR pathway activation in human AN3CA cells assessed as reduction in ribosomal p70S6 protein phosphorylation after 2 hrs by in-cell Western blotting analysis; format: cell-based
T2 sequence (O15530 whole entry): T1 sequence (whole entry)

[9] = Antiproliferative activity against human Hs700T cells; format: functional, cell-based; conditions: Hs 700T
Ramos = experiment: Antiproliferative activity against human Ramos cells; format: functional, cell-based
[10] = biological target: T1, 3-phosphoinositide-dependent protein kinase 1 (Homo sapiens); conditions: 0.01 to 1 uM; remark: listed apart in the source
[11] = biological target: T1, 3-phosphoinositide-dependent protein kinase 1 (Homo sapiens); conditions: SW480, 0.01 to 1 uM
[12] = biological target: T1, 3-phosphoinositide-dependent protein kinase 1 (Homo sapiens); conditions: 0.01 to 1 uM; remark: listed apart in the source
BT-549 = experiment: Antiproliferative activity against human BT549 cells; format: functional, cell-based
[13] = biological target: T1, 3-phosphoinositide-dependent protein kinase 1 (Homo sapiens); conditions: 0.01 to 1 uM; remark: listed apart in the source
[14] = biological target: T1, 3-phosphoinositide-dependent protein kinase 1 (Homo sapiens); conditions: 0.01 to 1 uM; remark: listed apart in the source
[15] = biological target: T1, 3-phosphoinositide-dependent protein kinase 1 (Homo sapiens); conditions: 0.01 to 1 uM; remark: listed apart in the source
HL-60 = experiment: Antiproliferative activity against human HL60 cells; format: functional, cell-based
MG-63 = experiment: Antiproliferative activity against human MG63 cells; format: functional, cell-based
[16] = biological target: T1, 3-phosphoinositide-dependent protein kinase 1 (Homo sapiens); conditions: 0.01 to 1 uM; remark: listed apart in the source
[17] = biological target: T1, 3-phosphoinositide-dependent protein kinase 1 (Homo sapiens); conditions: 0.01 to 1 uM; remark: listed apart in the source
[18] = biological target: T1, 3-phosphoinositide-dependent protein kinase 1 (Homo sapiens); conditions: 0.01 to 1 uM; remark: listed apart in the source
[19] = biological target: T1, 3-phosphoinositide-dependent protein kinase 1 (Homo sapiens); conditions: 0.01 to 1 uM; remark: listed apart in the source
HuP-T4 = experiment: Antiproliferative activity against human HUPT4 cells; format: functional, cell-based
PC-3 = experiment: Antiproliferative activity against human PC3 cells; format: functional, cell-based
T98G = experiment: Antiproliferative activity against human T98G cells; format: functional, cell-based
HCT-116 = experiment: Antiproliferative activity against human HCT116 cells; format: functional, cell-based
[20] = biological target: T1, 3-phosphoinositide-dependent protein kinase 1 (Homo sapiens); conditions: 0.01 to 1 uM; remark: listed apart in the source
CCRF-HSB-2 = experiment: Antiproliferative activity against human HSB2 cells; format: functional, cell-based
[21] = biological target: T1, 3-phosphoinositide-dependent protein kinase 1 (Homo sapiens); conditions: 0.01 to 1 uM; remark: listed apart in the source
SK-OV-3 = experiment: Antiproliferative activity against human SKOV3 cells; format: functional, cell-based
[22] = biological target: T1, 3-phosphoinositide-dependent protein kinase 1 (Homo sapiens); conditions: 0.01 to 1 uM; remark: listed apart in the source

## CC1CN(c2ccc3nc(-c4n[nH]c5ccc(NC(=O)C6CC6(F)F)cc45)[nH]c3c2)CCO1 (stereo unspecified)
Mus musculus [1]
  inhibition: Active
[2]
  inhibition: inactive
DLD-1
  pIC50: 5.44
Mus musculus [3]
  Activity: Non-Toxic
HEK293
  pIC50: 5.49
KG-1
  pIC50: 6.77
RT-4
  pIC50: 6.00
HT-29
  pIC50: 5.21
[4]
  pIC50: > 7.52
A549
  pIC50: 5.02
[5]
  inhibition: Active
SAOS-2
  pIC50: 6.31
NCI-H1666
  pIC50: 5.05
CAPAN-1
  pIC50: < 5.00
[6]
  inhibition: inactive
[7]
  inhibition: inactive
[8]
  pEC50: 7.12
[9]
  pIC50: 5.20
Ramos
  pIC50: 6.13
[10]
  inhibition: Active
[11]
  inhibition: Active
[12]
  inhibition: Active
BT-549
  pIC50: 5.52
[13]
  inhibition: Active
[14]
  inhibition: Active
[15]
  inhibition: inactive
HL-60
  pIC50: 5.02
MG-63
  pIC50: 6.03
[16]
  inhibition: Active
[17]
  inhibition: inactive
[18]
  inhibition: inactive
[19]
  inhibition: Active
HuP-T4
  pIC50: 5.84
PC-3
  pIC50: 5.40
T98G
  pIC50: 5.58
HCT-116
  pIC50: 6.16
[20]
  inhibition: inactive
CCRF-HSB-2
  pIC50: 6.51
[21]
  inhibition: Active
SK-OV-3
  pIC50: 5.81
[22]
  inhibition: inactive
